Here are results for 1 compound from ChEMBL document CHEMBL2390917, “Synthesis and biological evaluation of 2-(5-methyl-4-phenyl-2-oxopyrrolidin-1-yl)-acetamide stereoisomers as novel positive allosteric modulators of sigma-1 receptor” (Bioorg Med Chem, 2013).

Each structure is given as a SMILES string. Calls of active or inactive are those of the source. The calls are words filed in the database; no cut-off is given here.

The subject of data set [1] is Mus musculus. Description: Toxicity in ICR mouse assessed as effect on locomotor activity measured moved distance per 4 mins at 10 mg/kg, ip after 30 mins by open field test (reference value: 1124 121 cm). The data set is classed as organism-based. Also noted: dose 10 mg/kg, route intraperitoneal. Particulars: in vivo.
The target of data set [2] is Type-2 angiotensin II receptor (Homo sapiens) (UniProt P50052). As to the kind of experiment: Binding affinity to human angiotensin AT2 receptor at 10 uM by radioligand displacement assay relative to control. (Loss of bound radioactivity is the signal in a displacement assay; it reports binding, not function.)
Type-2 angiotensin II receptor (Homo sapiens), sequence (P50052 whole entry): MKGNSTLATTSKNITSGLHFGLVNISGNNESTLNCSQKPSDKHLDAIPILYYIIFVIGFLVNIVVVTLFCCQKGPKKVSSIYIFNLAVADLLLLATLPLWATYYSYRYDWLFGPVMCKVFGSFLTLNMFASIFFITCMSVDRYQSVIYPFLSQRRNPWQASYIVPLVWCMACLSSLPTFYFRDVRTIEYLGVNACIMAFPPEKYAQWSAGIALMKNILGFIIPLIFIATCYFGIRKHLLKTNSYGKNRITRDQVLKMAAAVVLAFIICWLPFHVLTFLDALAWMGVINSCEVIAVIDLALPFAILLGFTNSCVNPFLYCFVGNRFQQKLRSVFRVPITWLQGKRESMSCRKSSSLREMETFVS
For data set [3], the species on record is Homo sapiens. As to the kind of experiment: Binding affinity to human TNFalpha receptor at 10 uM by radioligand displacement assay relative to control.
Data set [4] relates to Mus musculus. Description: Antiamnesic activity in ICR mouse scopolamine-induced memory impairment model assessed as increase in retention latency at 5 mg/kg, ip administered 60 mins prior to scopolamine challenge measured after 40 mins by passive avoidance test in presence of sigma-1 receptor anatagonist NE-100. The data set is classed as functional, organism-based. Also noted: dose 5 mg/kg.

Data set [5] concerns the target Neurotensin receptor type 1 (Homo sapiens) (UniProt P30989). As to the kind of experiment: Binding affinity to NTS1 receptor (unknown origin) at 10 uM by radioligand displacement assay relative to control.
For data set [6], the target named is Sigma non-opioid intracellular receptor 1 (Rattus norvegicus) (UniProt Q9R0C9). As to the kind of experiment: Positive allosteric modulation of Wistar rat sigma 1 receptor assessed as increase in electrically-stimulated vas deferens contraction at 10 uM after 10 mins. The method, boiled down:
(§1)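 Isolated rat vas deferens, proximal ~15 mm segments, in K-H buffer at 32 °C gassed […], with 1.0 g passive tension and a 60 min adaptation. Field-stimulated at 0.1 Hz, 1 ms, 50 V. Cumulative PRE-084 (1–100 µM) was given, then washout and a 30 min rest. Test compound 10 µM was added for 10 min before cumulative PRE-084. Response is % increase over baseline amplitude; n=6, mean ± SEM, paired t-test.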

The target of data set [7] is Melanocortin receptor 4 (Homo sapiens) (UniProt P32245). As to the kind of experiment: Binding affinity to human MC4 receptor at 10 uM by radioligand displacement assay relative to control.
Melanocortin receptor 4 (Homo sapiens), sequence (P32245 whole entry): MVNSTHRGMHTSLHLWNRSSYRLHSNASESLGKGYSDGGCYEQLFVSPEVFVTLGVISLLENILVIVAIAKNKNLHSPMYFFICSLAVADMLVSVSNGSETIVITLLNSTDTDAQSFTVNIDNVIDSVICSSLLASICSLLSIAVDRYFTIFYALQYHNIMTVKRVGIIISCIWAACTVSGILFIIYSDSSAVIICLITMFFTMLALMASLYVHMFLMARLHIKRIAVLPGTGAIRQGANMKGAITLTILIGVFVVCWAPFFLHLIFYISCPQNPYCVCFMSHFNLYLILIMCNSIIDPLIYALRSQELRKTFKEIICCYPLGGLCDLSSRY
Data set [8] is filed under the species Homo sapiens. As to the kind of experiment: Binding affinity to L-type calcium channel verapamil binding site (unknown origin) at 10 uM by radioligand displacement assay relative to control.
For data set [9], the system named is Mus musculus. As to the kind of experiment: Toxicity in ip dosed ICR mouse assessed as effect on motor strength measured within 5 secs by traction test. Format: organism-based. Particulars: in vivo, 5 s.
In data set [10] the target is Histamine H1 receptor (Homo sapiens) (UniProt P35367). As to the kind of experiment: Binding affinity to human histamine H1 receptor at 10 uM by radioligand displacement assay relative to control.
Histamine H1 receptor (Homo sapiens), sequence (P35367 whole entry): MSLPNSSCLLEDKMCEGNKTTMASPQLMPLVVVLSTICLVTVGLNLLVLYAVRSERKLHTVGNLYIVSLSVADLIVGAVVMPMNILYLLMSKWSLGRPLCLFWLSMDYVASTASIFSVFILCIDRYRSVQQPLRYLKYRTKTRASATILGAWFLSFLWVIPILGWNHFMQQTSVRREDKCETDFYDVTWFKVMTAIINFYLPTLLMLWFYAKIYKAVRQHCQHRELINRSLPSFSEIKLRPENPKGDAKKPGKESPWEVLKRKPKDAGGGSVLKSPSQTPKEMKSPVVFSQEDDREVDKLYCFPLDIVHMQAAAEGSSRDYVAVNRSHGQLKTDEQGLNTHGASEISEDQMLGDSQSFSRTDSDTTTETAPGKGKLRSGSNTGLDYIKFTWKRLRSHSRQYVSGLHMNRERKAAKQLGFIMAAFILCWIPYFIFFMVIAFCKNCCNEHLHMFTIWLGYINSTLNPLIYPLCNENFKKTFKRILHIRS
The target in data set [11] is Sigma non-opioid intracellular receptor 1 (Rattus norvegicus) (UniProt Q9R0C9). Description: Positive allosteric modulation of Wistar rat sigma 1 receptor assessed as potentiation of PRE-084 effect on electrically-stimulated vas deferens contraction at 10 uM preincubated for 10 mins followed by PRE-084 addition. The method, boiled down: as §1
Sigma non-opioid intracellular receptor 1 (Rattus norvegicus), sequence (Q9R0C9 whole entry): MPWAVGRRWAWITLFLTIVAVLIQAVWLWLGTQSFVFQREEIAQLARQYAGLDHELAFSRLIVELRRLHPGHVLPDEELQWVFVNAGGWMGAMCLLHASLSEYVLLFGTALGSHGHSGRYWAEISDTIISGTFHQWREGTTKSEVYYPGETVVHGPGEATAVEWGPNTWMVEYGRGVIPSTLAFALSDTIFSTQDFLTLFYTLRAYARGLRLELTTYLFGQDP
Data set [12] deals with Somatostatin receptor type 1 (Homo sapiens) (UniProt P30872). Description: Binding affinity to Somatostatin receptor type 1 (unknown origin) at 10 uM by radioligand displacement assay relative to control.
Somatostatin receptor type 1 (Homo sapiens), sequence (P30872 whole entry): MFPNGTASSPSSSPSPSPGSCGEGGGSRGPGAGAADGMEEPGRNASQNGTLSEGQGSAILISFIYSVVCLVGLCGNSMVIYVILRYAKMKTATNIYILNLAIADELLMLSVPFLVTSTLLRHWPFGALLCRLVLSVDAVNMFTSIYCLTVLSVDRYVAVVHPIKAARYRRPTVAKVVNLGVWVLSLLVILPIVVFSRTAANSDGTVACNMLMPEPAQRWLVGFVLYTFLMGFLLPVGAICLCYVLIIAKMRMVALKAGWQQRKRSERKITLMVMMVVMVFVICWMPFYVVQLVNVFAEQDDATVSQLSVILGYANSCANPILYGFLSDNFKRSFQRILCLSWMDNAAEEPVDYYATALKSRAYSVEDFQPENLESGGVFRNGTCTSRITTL
The species entered for data set [13] is Homo sapiens. As to the kind of experiment: Binding affinity to bombesin receptor (unknown origin) at 10 uM by radioligand displacement assay relative to control.
For data set [14], the system named is Mus musculus. As to the kind of experiment: Toxicity in ICR mouse assessed as effect on locomotor activity measured moved distance per 4 mins at 100 mg/kg, ip after 240 mins by open field test (reference value: 398 70 cm). Format: organism-based. Also noted: dose 100 mg/kg, route intraperitoneal. Particulars: in vivo.
Data set [15] has as its target voltage-gated potassium channel (Homo sapiens, UniProt O43525+O43526+O95259+P16389+P17658+P22001+P22459+P22460+P48547+P51787+P56696+Q03721+Q09470+Q12809+Q14003+Q14721+Q16322+Q6PIU1+Q8NCM2+Q8TAE7+Q8TDN1+Q8TDN2+Q92953+Q96KK3+Q96L42+Q96PR1+Q96RP8+Q9BQ31+Q9H252+Q9H3M0+Q9NR82+Q9NS40+Q9NSA2+Q9NZV8+Q9UIX4+Q9UJ96+Q9UK17+Q9ULD8+Q9ULS6+Q9UQ05). Description: Binding affinity to voltage-gated potassium channel (unknown origin) at 10 uM by radioligand displacement assay relative to control. Format: protein assay.

Data set [16] concerns the target Muscarinic acetylcholine receptor M4 (Homo sapiens) (UniProt P08173). Description: Binding affinity to human muscarinic M4 receptor at 10 uM by radioligand displacement assay relative to control.
The target of data set [17] is Platelet-derived growth factor receptor (Homo sapiens) (UniProt P09619+P16234). As to the kind of experiment: Binding affinity to PDGF receptor (unknown origin) at 10 uM by radioligand displacement assay relative to control. Format: protein-complex assay.

Muscarinic acetylcholine receptor M4 (Homo sapiens), sequence (P08173 whole entry): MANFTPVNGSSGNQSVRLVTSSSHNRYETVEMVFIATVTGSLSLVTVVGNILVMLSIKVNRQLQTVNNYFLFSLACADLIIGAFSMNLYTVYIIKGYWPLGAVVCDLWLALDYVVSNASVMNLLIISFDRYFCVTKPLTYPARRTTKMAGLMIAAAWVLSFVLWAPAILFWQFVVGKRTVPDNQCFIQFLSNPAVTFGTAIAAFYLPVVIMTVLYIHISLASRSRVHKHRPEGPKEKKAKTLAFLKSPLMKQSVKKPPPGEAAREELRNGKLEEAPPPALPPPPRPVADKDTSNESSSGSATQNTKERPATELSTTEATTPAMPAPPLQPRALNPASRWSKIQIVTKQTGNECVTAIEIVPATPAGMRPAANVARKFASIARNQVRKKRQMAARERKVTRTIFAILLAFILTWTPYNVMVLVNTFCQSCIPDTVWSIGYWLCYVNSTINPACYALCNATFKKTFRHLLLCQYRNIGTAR
Neurotensin receptor type 1 (Homo sapiens), sequence (P30989 whole entry): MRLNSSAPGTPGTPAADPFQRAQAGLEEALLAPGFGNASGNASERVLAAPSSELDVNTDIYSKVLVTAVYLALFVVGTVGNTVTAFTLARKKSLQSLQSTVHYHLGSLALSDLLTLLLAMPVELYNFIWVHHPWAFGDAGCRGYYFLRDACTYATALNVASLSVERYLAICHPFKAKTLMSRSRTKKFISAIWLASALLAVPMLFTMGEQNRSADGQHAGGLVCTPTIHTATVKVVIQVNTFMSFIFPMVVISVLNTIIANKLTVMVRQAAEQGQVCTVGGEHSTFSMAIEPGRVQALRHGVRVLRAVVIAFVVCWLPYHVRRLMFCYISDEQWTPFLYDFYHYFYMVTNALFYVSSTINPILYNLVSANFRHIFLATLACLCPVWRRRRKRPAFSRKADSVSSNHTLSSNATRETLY

For `C[C@H]1[C@@H](c2ccccc2)CC(=O)N1CC(N)=O`, the Activity in data set [1] came to 1026 cm; in data set [14], 458 cm. In addition, the inhibition (usually the change of the read-out against control, counted positive when it falls) was -5% in data set [2]; -3% in data set [3]; -3% in data set [5]; 4% in data set [7]; -1% in [8]; -7% in [10]. The inhibition in data set [12] was -5%; in data set [13], -5%; in data set [16], -3%; in data set [17] it was -6%. Besides, the outcome in data set [4] and in data set [6] was inactive. In addition, the ED50 (commonly the dose that gives a 50% effect, or the effect in half of the subjects) in data set [9] was 595 mg/kg. In addition, the result in [11] was Active. Also, in data set [15], the inhibition at 10 µM is -2%.
